# Source: PubChem (Broad Institute)
# Compounds with a hit are over-represented: about 2% of the library has one in this group of screens.
# PglD inh: C. jejuni PglD acetyltransferase inhibitors, primary screen, biochemical, DTNB colorimetric, single point. UDP-N-acetylbacillosamine N-acetyltransferase PglD (Campylobacter jejuni). purified PglD enzyme, DTNB colorimetric CoA detection. AID 602405, 2012. actives 0.098% (n = 360,000). inhibition, % at 12.5 µM; in the data active = inhibition above about 16%, passing the limit was not always enough
# RAD52 inh: RAD52 DNA annealing inhibitors, primary screen, biochemical, FRET, single point, set 2. DNA repair protein RAD52 homolog (Homo sapiens), P43351. recombinant RAD52 DNA annealing, FRET fluorescence. inhibition, % at 18.7 µM. actives 0.46% (n = 360,000). AID 651710, 2012;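 active = every replicate showing at least 50% inhibition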
# Target sequence (P43351 whole entry, looked up): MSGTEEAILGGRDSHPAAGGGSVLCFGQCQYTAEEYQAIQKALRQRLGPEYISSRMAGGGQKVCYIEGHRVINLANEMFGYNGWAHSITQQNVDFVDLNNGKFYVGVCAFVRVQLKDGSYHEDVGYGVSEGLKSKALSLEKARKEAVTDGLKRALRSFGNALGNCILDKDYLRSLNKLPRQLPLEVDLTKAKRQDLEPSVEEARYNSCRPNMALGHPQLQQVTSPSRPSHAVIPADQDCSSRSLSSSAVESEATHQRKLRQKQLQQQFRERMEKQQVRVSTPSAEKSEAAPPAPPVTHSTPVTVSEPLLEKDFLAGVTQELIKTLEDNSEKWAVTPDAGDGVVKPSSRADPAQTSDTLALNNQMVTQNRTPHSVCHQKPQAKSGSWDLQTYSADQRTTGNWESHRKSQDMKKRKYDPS
# E-sel inducer: E-selectin induction in HUVECs, primary screen, imaging, HUVEC, immunofluorescence imaging, single point | AID 686992, 2013 | activation, % at 7.58 µM | P16581 | normalized: neutral wells 0, TNF-alpha wells 100 | actives 0.37% (n = 260,000);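 active = mean E-selectin-positive cell signal at least 10% of the positive control, reached in at least 60% of replicates, without over 20% cell loss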
#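 assay system = HUVEC, human umbilical vein endothelial cells | input = 3,000 HUVEC seeded per well | medium = EGM-2 growth medium on 0.1% gelatin-coated wells | dosing = one compound dose added by pin transfer | signal = immunofluorescence imaging | read-out basis = % PE-positive cells | control set = TNF-alpha, DMSO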
# Ecoli rRNA inh: reduced GFP signal of wild-type E. coli, primary screen, bacterial rRNA inhibitor project, GFP/RFP fluorescence, OD600, single point; GFP signal change (wild-type ribosome), % (test concentration not listed); E. coli WT GFP vs humanized-ribosome RFP mutants, 24 h; hits give low values; DMSO median 0, no signal -100; actives 1.6% (n = 350,000);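 active = significant combined selectivity score with lowered wild-type GFP, culture density cut under 30%, mutant RFP and density less affected; inactive = any of these conditions unmet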
# XiGFP reactiv: activators of inactive X chromosome reactivation, primary screen, imaging, XiGFP fibroblasts, GFP high-content imaging, set 2. activation, % at 7.58 µM. actives 0.055% (n = 360,000). AID 743238, 2013. XiGFP mouse fibroblasts, % GFP-positive cells imaging, 3 d; cells co-treated with 5-aza-dC sensitizer; scaled so ellipticine positive control = 100%;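 active = mean normalized replicate activation at least 10% and every replicate at or above 10%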
#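 material = 68-5-11 XiGFP fibroblast line | medium = DMEM plus 5-aza-dC sensitizer | schedule = 3 days compound exposure | benchmarks = positive control ellipticine, 6 µM final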
# RAD54 branch: inhibitors of human RAD54 branch migration, primary screen, biochemical, fluorescence, single point | DNA repair and recombination protein RAD54-like (Homo sapiens), Q92698 | RAD54 Holliday junction branch migration, FAM/BHQ fluorescence | AID 602329, 2012 | inhibition, % at 10.4 µM | actives 0.14% (n = 360,000);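 active = mean normalized replicate activity at least 40 and at least half of replicates scoring 40 or more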;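 also: inhibitors cause a drop in the FAM fluorescence signal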
# A number is an active result; - = inactive; ? = inconclusive; . = no result shown; ! = not confirmed by another sample.
SMILES,PglD inh,RAD52 inh,E-sel inducer,Ecoli rRNA inh,XiGFP reactiv,RAD54 branch
O=C(C[C@H]1CC[C@@H](NC(=O)c2ccc3c(c2)OCO3)[C@H](CO)O1)NCc1ccc(Oc2ccccc2)cc1,-,-,-,-,-,-
O=C(Nc1cccc(Cl)c1)N1C[C@@H]2[C@H](c3ccccc31)[C@H](CO)N2Cc1cccnc1,-,-,-,-,-,-
CC(=O)Nc1cccc(C(=O)OCC(=O)c2ccccc2Cl)c1,.,-,.,-24.2,-,.
C[C@@H]1CN([C@@H](C)CO)C(=O)c2cccc(NC(=O)c3ccc(-c4nccs4)cc3)c2O[C@H]1CN(C)S(=O)(=O)c1ccc(F)cc1,-,-,-,-,-,-
CN1C(=O)C(CC(=O)NCCc2ccccc2)N(NC(=O)c2cccc(F)c2)C1=S (stereo unspecified),-,-,?,-16,-,-
COc1ccc(NC(=O)CC(C)C)c([N+](=O)[O-])c1,-,-,-,-,-,-
Cc1cn2c(N)c(C=C3C=C(Cl)C(=O)C(Cl)=C3)c(=O)nc2s1,.,-,142,-,-,.
N#Cc1c(-c2ccccc2Cl)c2c([nH]c1=O)-c1ccccc1OC2,-,-,-,-24,-,-
C[C@@H]1CN([C@@H](C)CO)C(=O)c2cc(NC(=O)Cc3ccccc3)ccc2O[C@@H](C)CCCCO[C@H]1CN(C)C(=O)CCC(F)(F)F,-,-,-,-,-,-
O=C(NCCc1ccccc1)c1ccc([N+](=O)[O-])cc1,-,.,.,.,.,-
O=C(NCC[C@H]1CC[C@H](NC(=O)Nc2cc(F)ccc2F)[C@@H](CO)O1)Nc1ccc(Cl)cc1,-,.,-,-,-,.
O=C1c2ccccc2C(c2nnnn2Cc2ccccc2)N1Cc1ccc(F)cc1 (stereo unspecified),.,-,-,-,-,.
O=C(COC(=O)c1ccccc1C(=O)c1ccccc1)NCCc1ccccc1,.,-,.,-,-,.
C[C@@H]1CN([C@@H](C)CO)C(=O)c2cc(NC(=O)CCCCCC(=O)Nc3ccccc3N)ccc2O[C@@H]1CN(C)C(=O)Nc1ccccc1,-,-,-,-,-,-
CCN1CCN(Cc2ccc(NC(=O)c3cc(NC(=O)C(=O)c4c[nH]c5ccccc45)cc(OC)c3)cc2C(F)(F)F)CC1,-,-,-,-,-,-
COc1ccc(NC(=O)Nc2ccc3c(c2)CC(=O)N([C@@H](C)CO)C[C@@H](C)[C@@H](CN(C)Cc2ccc(-c4ccccc4)cc2)O3)cc1,-,-,-,-,-,-
CC(C)(C)c1cc(CCC(=O)NCc2ccccn2)cc(C(C)(C)C)c1O,-,-,100,-,-,-
CCCCNC(=O)CCC(=O)NNc1nc2ccccc2c2nc(-c3ccccc3)nn12,.,-,.,-,-,.
CCC(=O)N1C[C@@H](C)[C@H](OC)CN(C)C(=O)c2cc(NS(C)(=O)=O)ccc2OC[C@@H]1C,-,-,-,-,-,-
Cc1cccc(-c2ccc(C3[C@H]4CNC[C@@H]3N4C(=O)Nc3ccc(F)cc3)cc2)c1 (stereo partly specified),.,-,-,-,-,.
COc1ccc(-c2ccc(C3[C@H]4CNC[C@@H]3N4C(=O)Nc3ccc(C(F)(F)F)cc3)cc2)cc1 (stereo partly specified),.,66!,-,-,-,.
Nc1ccccc1N=Cc1ccc(-c2cccc(Cl)c2)o1,-,-,.,-25.9,-,-
Cc1ccccc1OCC(=O)Nc1ccc2[nH]ncc2c1,-,-,.,-21,-,-
CC(Sc1nc2ccccc2n1C)C(=O)Nc1ccc(N2CCOCC2)cc1 (stereo unspecified),.,-,.,-23,-,.
C[C@@H]1CN([C@@H](C)CO)C(=O)c2cc(C#Cc3ccccc3F)cnc2O[C@@H]1CN(C)C(=O)Cc1ccncc1,-,-,.,-,-,-
CCOC(=O)C1(C(N)=O)OC1(c1ccc(Cl)cc1)c1ccccc1Cl (stereo unspecified),-,-,-,-19,-,-
CCCCc1c(C)nc2ccc(C)cc2c1SCCC(=O)O,.,-,29.2,-,-,.
Cc1ccccc1Nc1c(-c2ccccn2)nc2ccccn12,-,-,.,-54,-,.
S=C(NCCN1CCOCC1)Nc1ccc(-c2nc3ccccc3[nH]2)cc1,.,-,-,-24,-,.
